Data taken from ChEMBL document CHEMBL3593164, “Rational Design and Synthesis of Thioridazine Analogues as Enhancers of the Antituberculosis Therapy” (J Med Chem, 2015).

Tests used:
[1] = tested on: Mycobacterium tuberculosis; assay: Inhibition of multidrug resistance efflux pump in Mycobacterium tuberculosis H37Rv assessed as ethidium bromide MIC at 128 ug/ml after 7 days by two-dimensional broth microdilution checkerboard assay; conditions: 168 h
[2] = tested on: Mycobacterium tuberculosis; assay: Inhibition of multidrug resistance efflux pump in Mycobacterium tuberculosis H37Rv assessed as ethidium bromide MIC at 8 ug/ml after 7 days by two-dimensional broth microdilution checkerboard assay; conditions: 168 h
[3] = tested on: Mycobacterium tuberculosis; assay: Inhibition of multidrug resistance efflux pump in Mycobacterium tuberculosis H37Rv assessed as isoniazid MIC at 32 ug/ml after 7 days by two-dimensional broth microdilution checkerboard assay; conditions: 168 h
[4] = tested on: Mycobacterium tuberculosis; assay: Inhibition of multidrug resistance efflux pump in Mycobacterium tuberculosis H37Rv assessed as ethidium bromide MIC at 64 ug/ml after 7 days by two-dimensional broth microdilution checkerboard assay; conditions: 168 h
[5] = tested on: Mycobacterium tuberculosis; assay: Inhibition of multidrug resistance efflux pump in Mycobacterium tuberculosis H37Rv assessed as ofloxacin MIC at 16 ug/ml after 7 days by two-dimensional broth microdilution checkerboard assay; conditions: 168 h
[6] = tested on: Mycobacterium tuberculosis; assay: Inhibition of multidrug resistance efflux pump in Mycobacterium tuberculosis H37Rv assessed as isoniazid MIC at 256 ug/ml after 7 days by two-dimensional broth microdilution checkerboard assay; conditions: 168 h
In short: (§1)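 M. tuberculosis H37Rv two-dimensional broth microdilution checkerboard. MICs of INH, RIF, AMK, OFX or EtBr were determined without and with graded sub-inhibitory compound concentrations, starting at ½ MIC. Where MIC was undeterminable, the highest concentration still permitting growth was taken as ½ MIC. FIC = MIC of antibacterial in combination / MIC alone. FIC ≤0.25 was scored as synergism and ≥2 as antagonism.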

[7] = tested on: Mycobacterium tuberculosis; assay: Inhibition of multidrug resistance efflux pump in Mycobacterium tuberculosis H37Rv using ethidium bromide as substrate assessed as relative final fluorescence at 1/2 MIC by real-time fluorometry
[8] = tested on: Mycobacterium tuberculosis; assay: Inhibition of multidrug resistance efflux pump in Mycobacterium tuberculosis H37Rv assessed as amikacin MIC at 128 ug/ml after 7 days by two-dimensional broth microdilution checkerboard assay; conditions: 168 h
[9] = tested on: Mycobacterium tuberculosis; assay: Inhibition of multidrug resistance efflux pump in Mycobacterium tuberculosis H37Rv assessed as ethidium bromide MIC at 4 ug/ml after 7 days by two-dimensional broth microdilution checkerboard assay; conditions: 168 h
[10] = tested on: Mycobacterium tuberculosis; assay: Inhibition of multidrug resistance efflux pump in Mycobacterium tuberculosis H37Rv assessed as rifampin MIC at 16 ug/ml after 7 days by two-dimensional broth microdilution checkerboard assay; conditions: 168 h
[11] = tested on: Mycobacterium tuberculosis; assay: Inhibition of multidrug resistance efflux pump in Mycobacterium tuberculosis H37Rv assessed as reduction in rifampin MIC at 64 ug/ml after 7 days by two-dimensional broth microdilution checkerboard assay
[12] = tested on: Mycobacterium tuberculosis; assay: Inhibition of multidrug resistance efflux pump in Mycobacterium tuberculosis H37Rv assessed as ofloxacin MIC at 8 ug/ml after 7 days by two-dimensional broth microdilution checkerboard assay; conditions: 168 h
[13] = tested on: Mycobacterium tuberculosis; assay: Inhibition of multidrug resistance efflux pump in Mycobacterium tuberculosis H37Rv assessed as rifampin MIC at 32 ug/ml after 7 days by two-dimensional broth microdilution checkerboard assay; conditions: 168 h
[14] = tested on: Mycobacterium tuberculosis; assay: Inhibition of multidrug resistance efflux pump in Mycobacterium tuberculosis H37Rv assessed as isoniazid MIC at 16 ug/ml after 7 days by two-dimensional broth microdilution checkerboard assay; conditions: 168 h
[15] = tested on: Mycobacterium tuberculosis; assay: Inhibition of multidrug resistance efflux pump in Mycobacterium tuberculosis H37Rv assessed as amikacin MIC at 32 ug/ml after 7 days by two-dimensional broth microdilution checkerboard assay; conditions: 168 h
[16] = tested on: Mycobacterium tuberculosis; assay: Inhibition of multidrug resistance efflux pump in Mycobacterium tuberculosis H37Rv assessed as ofloxacin MIC at 32 ug/ml after 7 days by two-dimensional broth microdilution checkerboard assay; conditions: 168 h
[17] = tested on: Mycobacterium tuberculosis; assay: Inhibition of multidrug resistance efflux pump in Mycobacterium tuberculosis H37Rv assessed as rifampin MIC at 4 ug/ml after 7 days by two-dimensional broth microdilution checkerboard assay; conditions: 168 h
[18] = tested on: Mycobacterium tuberculosis; assay: Inhibition of multidrug resistance efflux pump in Mycobacterium tuberculosis H37Rv assessed as rifampin MIC at 128 ug/ml after 7 days by two-dimensional broth microdilution checkerboard assay; conditions: 168 h
[19] = tested on: Mycobacterium tuberculosis; assay: Inhibition of multidrug resistance efflux pump in Mycobacterium tuberculosis H37Rv assessed as ofloxacin MIC at 4 ug/ml after 7 days by two-dimensional broth microdilution checkerboard assay; conditions: 168 h
[20] = tested on: Mycobacterium tuberculosis; assay: Inhibition of multidrug resistance efflux pump in Mycobacterium tuberculosis H37Rv assessed as ofloxacin MIC at 128 ug/ml after 7 days by two-dimensional broth microdilution checkerboard assay; conditions: 168 h
[21] = tested on: Mycobacterium tuberculosis H37Rv; assay: Ratio of thioridazine to compound for Inhibition of multidrug resistance efflux pump in Mycobacterium tuberculosis H37Rv using ethidium bromide as substrate assessed as relative final fluorescence at 1/2 MIC by real-time fluorometry
In short: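 H37Rv cells were loaded with EtBr at 0.5 µg/mL with test compound at ½ MIC. Where the MIC exceeded the testable range, the last determinable concentration was taken as ½ MIC. EtBr retention was followed by real-time fluorometry and expressed as relative final fluorescence (RFF), with verapamil and thioridazine as controls.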

[22] = tested on: Mycobacterium tuberculosis; assay: Inhibition of multidrug resistance efflux pump in Mycobacterium tuberculosis H37Rv assessed as rifampin MIC at 8 ug/ml after 7 days by two-dimensional broth microdilution checkerboard assay; conditions: 168 h
[23] = tested on: Mycobacterium tuberculosis; assay: Inhibition of multidrug resistance efflux pump in Mycobacterium tuberculosis H37Rv assessed as ofloxacin MIC at 64 ug/ml after 7 days by two-dimensional broth microdilution checkerboard assay; conditions: 168 h
[24] = tested on: Mycobacterium tuberculosis; assay: Inhibition of multidrug resistance efflux pump in Mycobacterium tuberculosis H37Rv assessed as isoniazid MIC at 4 ug/ml after 7 days by two-dimensional broth microdilution checkerboard assay; conditions: 168 h
[25] = tested on: Mycobacterium tuberculosis; assay: Inhibition of multidrug resistance efflux pump in Mycobacterium tuberculosis H37Rv assessed as rifampin MIC at 256 ug/ml after 7 days by two-dimensional broth microdilution checkerboard assay; conditions: 168 h; in short: as §1
[26] = tested on: Mycobacterium tuberculosis; assay: Inhibition of multidrug resistance efflux pump in Mycobacterium tuberculosis H37Rv assessed as isoniazid MIC at 64 ug/ml after 7 days by two-dimensional broth microdilution checkerboard assay; conditions: 168 h
[27] = tested on: Mycobacterium tuberculosis; assay: Inhibition of multidrug resistance efflux pump in Mycobacterium tuberculosis H37Rv assessed as ofloxacin MIC at 256 ug/ml after 7 days by two-dimensional broth microdilution checkerboard assay; conditions: 168 h; in short: as §1
[28] = tested on: Mycobacterium tuberculosis; assay: Inhibition of multidrug resistance efflux pump in Mycobacterium tuberculosis H37Rv assessed as ethidium bromide MIC at 32 ug/ml after 7 days by two-dimensional broth microdilution checkerboard assay; conditions: 168 h
[29] = tested on: Mycobacterium tuberculosis; assay: Inhibition of multidrug resistance efflux pump in Mycobacterium tuberculosis H37Rv assessed as amikacin MIC at 8 ug/ml after 7 days by two-dimensional broth microdilution checkerboard assay; conditions: 168 h
[30] = tested on: Mycobacterium tuberculosis; assay: Inhibition of multidrug resistance efflux pump in Mycobacterium tuberculosis H37Rv assessed as isoniazid MIC at 128 ug/ml after 7 days by two-dimensional broth microdilution checkerboard assay; conditions: 168 h
[31] = tested on: Mycobacterium tuberculosis; assay: Inhibition of multidrug resistance efflux pump in Mycobacterium tuberculosis H37Rv assessed as ethidium bromide MIC at 256 ug/ml after 7 days by two-dimensional broth microdilution checkerboard assay; conditions: 168 h
[32] = tested on: Mycobacterium tuberculosis; assay: Inhibition of multidrug resistance efflux pump in Mycobacterium tuberculosis H37Rv assessed as reduction in rifampin MIC at 256 ug/ml after 7 days by two-dimensional broth microdilution checkerboard assay; in short: as §1

SMILES	MIC [2] [µg/mL]	MIC [3] [µg/mL]	MIC [4] [µg/mL]	MIC [5] [µg/mL]	RFU [7]	MIC [9] [µg/mL]	MIC [10] [µg/mL]	MIC [12] [µg/mL]	MIC [13] [µg/mL]	MIC [14] [µg/mL]	MIC [15] [µg/mL]	MIC [16] [µg/mL]	MIC [17] [µg/mL]	MIC [19] [µg/mL]	MIC [22] [µg/mL]	MIC [23] [µg/mL]	MIC [24] [µg/mL]	MIC [26] [ng/mL]	MIC [28] [µg/mL]	MIC [29] [µg/mL]	other results
COc1ccc(N(CCC2CCCCN2C)C(C)C)cc1OC (racemic)	12.5	0.1	12.5	2	0.84	12.5	0.25	2	0.25	0.1	2	2	0.25	2	0.25	2	0.1	100	12.5	2	MIC [1]: 12.5 µg/mL; MIC [6]: 0.1 µg/mL; MIC [8]: 2 µg/mL; fold change (FC) [11]: 4; MIC [18]: 0.25 µg/mL; MIC [20]: 2 µg/mL; Ratio IC50 [21]: 2; MIC [25]: < 0.0156 µg/mL; MIC [27]: 1 µg/mL; MIC [30]: 0.1 µg/mL; MIC [31]: 12.5 µg/mL; fold change (FC) [32]: 164
CN1CCCCC1CCn1c2ccccc2c2ccccc21 (racemic)	12.5	0.05	< 0.195	1	0.33	12.5	0.5	1	0.0625	0.1	0.625	1	1	1	0.5	< 0.0156	0.1	< 0.078	1.56	1	fold change (FC) [11]: >64
CN1CCCCC1CCn1ccc2ccc(Br)cc21 (racemic)	12.5	0.1	1.56	1	1.22	12.5	0.0625	1	0.0312	0.1	1	1	0.5	1	0.25	< 0.0156	0.1	50	6.25	1	MIC [1]: < 0.195 µg/mL; MIC [6]: < 0.00078 µg/mL; MIC [8]: < 0.0156 µg/mL; fold change (FC) [11]: >164; MIC [18]: < 0.0156 µg/mL; MIC [20]: < 0.0156 µg/mL; Ratio IC50 [21]: 2; MIC [25]: < 0.0156 µg/mL; MIC [27]: < 0.0156 µg/mL; MIC [30]: < 0.0015 µg/mL; MIC [31]: < 0.195 µg/mL; fold change (FC) [32]: >164
CN1CCCCC1CCn1cnc2ccccc21 (racemic)	12.5	0.1	12.5	1	1	12.5	0.5	1	0.5	0.1	1	1	0.5	1	0.5	1	0.1	100	12.5	1	MIC [1]: 12.5 µg/mL; MIC [6]: < 0.00078 µg/mL; MIC [8]: 1 µg/mL; MIC [18]: 0.5 µg/mL; MIC [20]: 1 µg/mL; Ratio IC50 [21]: 2; MIC [25]: < 0.0156 µg/mL; MIC [27]: < 0.0156 µg/mL; MIC [30]: 0.1 µg/mL; MIC [31]: < 0.195 µg/mL; fold change (FC) [32]: >64
CSc1ccc2c(c1)N(CCC1CCCCN1C)c1ccccc1S2 (configuration not stated) [THIORIDAZINE]					0.27																
